CAL PDZ FP-1 – inhibitors of human CAL PDZ peptide binding; purified CAL PDZ, TMR-peptide fluorescence polarization, 1 h; 300,000 compounds, 0.92% hits; AID 602252; inhibition, % at 24.9 µM;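 active = mean inhibition of at least 30% with at least half of replicates also reaching 30%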;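 note: 0% = DMSO neutral control and 100% = excess unlabeled competitor peptide PRC23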
DYRK1A inh – blocks rat Dyrk1A kinase activity; Q63470; ADP-Glo luminescence, NFATc1 peptide; inhibition, % at 12.5 µM; 310,000 compounds, 0.43% hits; AID 504441; in the data active = inhibition above about 50%;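 note: plate controls were vehicle with enzyme for no effect and no enzyme for full effect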
CAL PDZ FP-2 – blocks peptide binding to human CAL PDZ domain; purified CAL PDZ, TMR-peptide fluorescence polarization, 1 h; AID 504414; Q9HD26; inhibition, % at 20 µM; 330,000 compounds, 0.02% hits;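 active = highest replicate inhibition of at least 40%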;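 note: plate controls were DMSO neutral control wells for no effect and unlabeled competitor peptide control wells for full effect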
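System: tagged CAL PDZ domain. Schedule: 1 h room-temperature incubation prior to read. Signal: fluorescence polarization (mP). Measure: percent inhibition from loss of millipolarization.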
ALR inh – inhibitors of human sulfhydryl oxidase ALR; P55789; purified ALR, DTT oxidation, H2O2 HRP-luminol luminescence; inhibition, % (concentration not given with the values); 290,000 compounds, 3.8% hits; AID 485317;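 active = mean replicate inhibition above about 79%, with every replicate also reaching it, limit read from the data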
Target sequence (P55789 whole entry, looked up): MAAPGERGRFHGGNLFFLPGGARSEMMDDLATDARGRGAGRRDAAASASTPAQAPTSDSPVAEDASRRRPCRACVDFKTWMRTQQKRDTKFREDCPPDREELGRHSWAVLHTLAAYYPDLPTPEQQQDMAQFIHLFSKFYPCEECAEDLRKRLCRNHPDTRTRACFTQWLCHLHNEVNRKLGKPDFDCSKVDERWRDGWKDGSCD
Rtt109 HAT inh – C. albicans Rtt109 histone acetyltransferase inhibition. Q5AAJ8. purified Rtt109/Vps75, ThioGlo CoA-SH fluorescence, 4 h. inhibition, % at 34.9 µM. 330,000 compounds, 0.16% hits;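 active = inhibition of at least 50% in every replicate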
Target sequence (Q5AAJ8 whole entry, looked up): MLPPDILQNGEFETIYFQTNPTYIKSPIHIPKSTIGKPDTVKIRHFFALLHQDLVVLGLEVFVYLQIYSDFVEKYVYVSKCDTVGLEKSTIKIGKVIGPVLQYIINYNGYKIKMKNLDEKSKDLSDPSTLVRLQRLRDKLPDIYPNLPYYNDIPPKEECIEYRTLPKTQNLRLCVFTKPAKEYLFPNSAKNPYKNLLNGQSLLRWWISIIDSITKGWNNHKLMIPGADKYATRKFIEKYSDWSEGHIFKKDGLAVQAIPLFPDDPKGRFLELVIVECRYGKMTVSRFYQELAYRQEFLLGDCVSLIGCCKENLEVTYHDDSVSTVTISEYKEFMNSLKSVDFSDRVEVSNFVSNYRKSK
* hit, by the source's call; . = no result given. In the library only some 4.3% were active in any assay of this set; here they are far more common.

SMILES	CAL PDZ FP-1	DYRK1A inh	CAL PDZ FP-2	ALR inh	Rtt109 HAT inh
CCn1c(=O)n(CC)c2cc([N+](=O)[O-])c(N3CCNCC3)cc21	69*	0	13	.	-1
O=C(O)CCn1cc(C=C2C(=O)NC(=O)NC2=O)c(-c2ccc(Br)cc2)n1	-4	2	-1	87*	-1
CC1CN=C(Nc2ccccc2)S1 (centres undefined)	-1	-2	-2	-2	.
NP(=O)(Nc1ccccc1)Nc1ccccc1	-3	-8	-1	.	-3
CC(C)CCCn1c(O)c(/C=C2/C=CC=N2)c(=O)[nH]c1=O	4	2	-1	98*	1
Cc1ccc(-n2c(O)c(C=NCCCn3ccnc3)c(=O)[nH]c2=O)cc1	73*	-2	-1	3	-5
Cc1ccccc1-n1c(O)c(C=Nc2ccc(N(C)C)cc2)c(=O)[nH]c1=O	-3	4	0	92*	-12
CN1C(=O)C(Cc2cccc3ccccc23)C(=O)N(C)C1=O	4	7	-2	23	8
COc1ccccc1-n1c(CNCC2CCCO2)nc2ccccc2c1=O (centres undefined)	-3	9	0	-5	4
CC/C(=N\Nc1cccc2ccccc12)c1c(O)[nH]c(=O)[nH]c1=O	-5	-4	-1	.	9
CCOC(=O)c1c(/N=C/C2C(=O)NC(=S)NC2=O)sc2c1CCC2	10	-3	-1	-11	26
CNC(=S)N1CCn2cccc2C1c1cccnc1 (centres undefined)	78*	-5	7	-2	0
CCN(CC)C(=O)c1ccc(NC(=O)CNC(C)c2cccc3ccccc23)cc1 (centres undefined)	-2	2	-1	-9	25
O=C(c1ccc(Cl)cc1)C1CCCN(Cc2ccc3ncccc3c2)C1 (centres undefined)	-3	11	0	.	0
O=C1C2CCN(CC2)[C@@H]1Cc1ccc2ccccc2c1O	-1	1	0	81*	-4
O=C(CSC1c2ccccc2-c2ccccc21)N/N=C/c1ccccc1O	.	6	-2	98*	14
CC(C)Oc1cccc(C(=O)C2CCCN(Cc3ccon3)C2)c1 (centres undefined)	65*	-4	-1	4	0
Cn1c(O)c(C(=O)c2ccccc2Cl)c(=O)n(C)c1=O	-1	1	2	-12	6
O=C(O)CCn1cc(C=C2C(=O)NC(=S)NC2=O)c(-c2cccc(Cl)c2)n1	.	-3	-3	.	7
N#Cc1cc(F)c(N2CCNCC2)cc1Cl	-10	5	-2	93*	5
CC1(C)OC(c2ccccc2)=C/C(=C/C=C2C(=O)NC(=S)NC2=O)O1	.	.	.	88*	.
COc1ccccc1OCC(=O)N1CCCC(N2CCN(c3ccc(F)cc3)CC2)C1 (centres undefined)	-2	-6	0	95*	-5
Cc1ccc2cc(CNCCc3ccccc3C)c(=O)[nH]c2c1	-2	17	-1	9	-6
O=C(Cn1ncn2c(cc3cc(F)ccc32)c1=O)N1CCC2(CC1)OCCO2	.	4	1	-3	-10
O=C(N/N=C/C1C(=O)NC(=S)N(c2ccccc2)C1=O)c1cc(Br)c(O)c(Br)c1 (centres undefined)	4	-2	.	19	-5
SMILES	CAL PDZ FP-1	DYRK1A inh	CAL PDZ FP-2	ALR inh	Rtt109 HAT inh
CCC(C)NC(=O)c1c(N)n(CC2CCCO2)c2nc3ccccc3nc12 (centres undefined)	-1	5	-1	10	-499
C#CCN(C)[C@H](C)Cc1ccccc1	-2	-3	-1	-2	-1
CCOP(=S)(OCC)c1ccc(N(C)C)cc1	-2	-7	.	3	1
Cc1cccn2c(NCC3CCCO3)c(C(C)C)nc12 (centres undefined)	-2	-5	-2	78*	-6
NCC(O)c1cc(O)c(O)cc1F (centres undefined)	0	10	0	83*	14
CC1CN=C(Nc2ccc(N(C)C)cc2)S1 (centres undefined)	-2	2	-2	89*	1
C[C@]12CCC3C(CC[C@H]4C[C@H](O)CC[C@]34C)C1[C@@H](O)C[C@@H]2O (some centres undefined)	-4	3	0	-1	8
N#Cc1c(/N=C/C2C(=O)NC(=S)NC2=O)sc2c1CCCC2	1	16	0	93*	9
CC(=NCCC(c1ccccc1)c1ccccc1)c1c(O)n(C)c(=O)n(C)c1=O	0	-2	0	.	-5
CN=C(SCc1cc2c(cc1Cl)OCO2)c1c(O)n(C)c(=O)n(C)c1=O	4	-1	-3	101*	36
COc1ccc(-c2cc(=Nc3cccc(C(=O)O)c3)c3cc(C)ccc3o2)cc1	-4	-7	-5	96*	-2
CN1C(=O)c2ccccc2NC(=O)[C@]12O[C@@H]2c1ccccc1	2	19	0	98*	-5
N#Cc1ccc(N2CCNCC2)c(F)c1	3	11	0	-15	-5
CN1CCN(C(=O)COc2ccc(-c3nc4ccccc4s3)cc2)CC1	2	15	-3	-9	5
CN(C)c1ccc(P(=S)(N(C)C)N(C)C)cc1	.	3	1	99*	-1
COc1ccc2c(c1)NP(=S)(Oc1ccccc1)N2 (centres undefined)	-3	2	-1	98*	4
CC1CCCC(C)N1/N=C/c1c[nH]c2ccc(Br)cc12 (centres undefined)	-3	33	-1	99*	5
CCCC(CCC)C(=O)OC[N+](C)(C)CCOC(=O)C(O)(c1ccccc1)C1CCCC1 (centres undefined)	-3	3	-2	-3	57*
CCOc1cc(-c2nc3c(C)cccn3c2NCC2CCCO2)ccc1O (centres undefined)	-2	1	0	97*	-150
COc1ccc(N2CCN(C(CNC(=O)Oc3ccccc3)c3cccnc3)CC2)cc1 (centres undefined)	-1	-30	-3	85*	-6
FC(F)(F)c1ccc2c(c1)N(CCCN1CCN(CCCl)CC1)c1ccccc1S2	-3	0	1	99*	2
COC(=O)C1=C(c2c(C)noc2C)C[C@@H]2CC[C@H]1N2C(=O)NCCOc1ccc(OC)cc1	-3	1	0	-7	1
C/C(O)=C(\C#N)C(=O)Nc1cc(Br)ccc1Br	-7	47	-1	97*	5
CC(Cc1ccccc1Sc1ccccc1O)N(C)C (centres undefined)	-3	8	-1	98*	31
Cc1ccc2c(c1)NP(=S)(Oc1ccccc1)N2 (centres undefined)	-3	.	0	.	-2
CC(=O)N1CCCSC1=Nc1ccccc1	58*	.	-1	.	1
CSc1ncc(CN2CCCC(C(=O)c3cccc(Cl)c3)C2)cn1 (centres undefined)	48*	-2	0	-7	4

Screening results (PubChem BioAssay)
